Data reported in PMC7489285 (Molecular cancer therapeutics, 2012).
pIC50: −log10 of the molar value.

Key:
neuronal tubulin = assay: fluorescence-enhanced tubulin polymerization assay; assay type: biochemical; conditions: ratio of tubulin polymerization ED50 values
231-BR cells = assay: MTT in vitro cytotoxicity assay; assay type: cell-based; conditions: Homo sapiens, 72 h, read-out: IC50 values and maximal toxicity
Method in brief: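 231-BR cells seeded at 2,000/well 24 h before compound addition. Ethanol drug stocks were serially diluted into culture medium and added to triplicate wells, then cultured 72 h. Viable cells were read by MTT, normalized to drug-free viable cells at endpoint. At least 3 independent experiments.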

231-BR primary tumors = assay: breast primary tumor model; assay type: in vivo, mouse
231-BR brain metastases = assay: experimental brain metastasis model; assay type: in vivo, mouse
[1] = system: experimental brain metastases; conditions: 2 experimental brain metastasis models, radiolabeled drug; cited from earlier work
[2] = system: intracerebrally implanted MDA-MB-435, Lu7187 and Lu7466 tumor cells; conditions: cited from earlier work; for growth of intracerebrally implanted tumor cells: MDA-MB-435, Lu7187 and Lu7466 cells
[3] = system: breast cancer brain metastases; conditions: phase II, cited from earlier work
[4] = system: breast cancer brain metastases; conditions: phase II, cited from earlier work; remark: listed apart in the source
[5] = mice, favorable half-life; cited from earlier work

SMILES: CC(=O)O[C@@]12CO[C@@H]1C[C@H](O)[C@@]1(C)C(=O)[C@H](O)C3=C(C)[C@@H](OC(=O)[C@H](O)[C@@H](NC(=O)OC(C)(C)C)c4ccccc4)C[C@@](O)([C@@H](OC(=O)c4ccccc4)[C@H]21)C3(C)C [Docetaxel]
- ED50 compound/ ED50 paclitaxel (neuronal tubulin): 1.07
- pIC50 (231-BR cells): > 8.00

SMILES: CC(=O)O[C@H]1C(=O)[C@@]2(C)[C@H]([C@H](OC(=O)c3ccccc3)[C@]3(O)C[C@H](OC(=O)[C@H](O)[C@@H](NC(=O)c4ccccc4)c4ccccc4)C(C)=C1C3(C)C)[C@]1(OC(C)=O)CO[C@@H]1C[C@@H]2O [Paclitaxel]
- pIC50 (231-BR cells): > 8.00
- amount of acetylated tubulin-α in primary tumors (231-BR primary tumors; 18 mg/kg i.v. every 4 days ×3, immunofluorescence): increase
- estimated tumor growth rate (slope) of log10 tumor volume (231-BR primary tumors; 18 mg/kg i.v. every 4 days ×3 from day 37, days 41 to 48): −0.0450 ± 0.00743
- prevention of brain metastatic colonization (231-BR brain metastases; 18 mg/kg ×3, early or late, all points not significant): ineffective
- Ki67-positive 231-BR cells in brain metastases (proliferation), mean (231-BR brain metastases; day 28, 48 hours after final late 18 mg/kg treatment, vehicle 56.0% ± 2.22%): 54.4% ± 1.91%
- experimental lesions with sufficient uptake to show a cytotoxic response [1]: 10%
- growth of intracerebrally implanted tumor cells [2]: nonsignificant effects

SMILES: C=CC[C@H]1C(=O)C(C)(C)[C@@H](O)CC(=O)O[C@H](c2ccc3sc(C)nc3c2)C[C@@H]2O[C@]2(C)CCC[C@H](C)[C@@H]1O [Sagopilone]
- growth of intracerebrally implanted tumor cells [2]: reduced the growth
- weight loss [2]: 6%
- BBB penetration ([2]; mice, favorable AUC and half-life): crossed the BBB
- patients achieving partial responses ([3]; progressive brain metastases after whole brain radiation therapy, two patients): 13.3%
- median progression-free survival [3]: 1.4 months
- overall survival [3]: 5.3 months

SMILES: C/C(=C\c1csc(C)n1)[C@@H]1C[C@@H]2O[C@]2(C)CCC[C@H](C)[C@H](O)[C@@H](C)C(=O)C(C)(C)[C@@H](O)CC(=O)N1 [ixabepilone]
- pIC50 (231-BR cells): > 8.00
- toxicity of initial doses (231-BR brain metastases; mice, initial 2 doses of 5 mg/kg): significant toxicity

SMILES: C/C(=C\c1csc(C)n1)[C@@H]1C[C@@H]2O[C@]2(C)CCC[C@H](C)[C@H](O)[C@@H](C)C(=O)C(C)(C)[C@@H](O)CC(=O)O1 [patupilone]
- partial responses, patients ([4]; 6 of 31): 19%
- stable disease, patients ([4]; 9 of 31): 29%
- incidence of peripheral neuropathy [4]: 27%
- brain distribution [5]: Significant brain distribution
